Laboratory results reported in paper PMC6175042 (Journal of nuclear medicine : official publication, Society …, 2018).

Assays:
[1] = test system: αvβ3 integrin-negative FaDu xenograft tumours (αvβ3 integrin expressed solely on neovasculature); experiment: Ex vivo biodistribution in mice with FaDu xenografts; conditions: i.v. 0.5 nmol/mouse, 1 h post injection, n=5; for Tumour uptake, FaDu: mean ± SD; for Tumour-to-blood ratio, FaDu / Tumour-to-duodenum ratio / Tumour-to-heart ratio / Tumour-to-kidneys ratio / Tumour-to-liver ratio / Tumour-to-lung ratio / Tumour-to-muscle ratio / Tumour-to-pancreas ratio / Tumour-to-spleen ratio / Tumour-to-stomach ratio: FaDu
[2] = as above; conditions: female, BALB/c nude (BALB/c nu/nu/Foxn1nu), mouse, salivary glands, iv, 0.5 nmol/mouse
αvβ3 integrin = conditions: cited from earlier work
[3] = test system: αvβ3 integrin-positive SK-RC-52 xenograft tumours; experiment: Ex vivo biodistribution in mice with SK-RC-52 xenografts; conditions: i.v. 0.5 nmol/mouse, 1 h post injection, n=5; for Tumour uptake, SK-RC-52: mean ± SD; for Tumour-to-blood ratio, SK-RC-52 / Tumour-to-duodenum ratio / Tumour-to-heart ratio / Tumour-to-kidneys ratio / Tumour-to-liver ratio / Tumour-to-lung ratio / Tumour-to-muscle ratio / Tumour-to-pancreas ratio / Tumour-to-spleen ratio / Tumour-to-stomach ratio: SK-RC-52
How it was run: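 Female athymic BALB/c nu/nu mice (6–8 weeks) received 2x10^6 SK-RC-52 cells s.c. in the left flank. Cells were grown in RPMI 1640 with 10% FCS and 1% glutamine. The 68Ga-labelled test compound (15 MBq in 0.3 ml PBS with 0.5% BSA, pH 7.4) was injected via the tail vein into awake, heat-lamp-warmed mice. After CO2/O2 euthanasia, tissues were dissected, weighed and gamma-counted against 1% standards, giving %ID/g.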

Compound	Tumour uptake, FaDu [1] [%ID/g]	Tumour-to-blood ratio, FaDu [1]	Tumour-to-duodenum ratio [1]	Tumour-to-heart ratio [1]	Tumour-to-kidneys ratio [1]	Tumour-to-liver ratio [1]	Tumour-to-lung ratio [1]	Tumour-to-muscle ratio [1]	Tumour-to-pancreas ratio [1]	Tumour-to-spleen ratio [1]	Tumour-to-stomach ratio [1]	tissue uptake at 1 h [2] [%ID/g]	Tumour targeting compared to monomeric RGD peptides (αvβ3 integrin)	Tumour uptake, SK-RC-52 [3] [%ID/g]	Tumour-to-blood ratio, SK-RC-52 [3]	Tumour-to-duodenum ratio [3]	Tumour-to-heart ratio [3]	Tumour-to-kidneys ratio [3]	Tumour-to-liver ratio [3]	Tumour-to-lung ratio [3]	further results
N=C(N)NCCC[C@@H]1NC(=O)[C@H](CCCCNC(=O)CCOCCOCCOCCOCCNC(=O)CCP(=O)(O)CN2CCN(CP(=O)(O)CCC(=O)NCCOCCOCCOCCOCCC(=O)NCCCC[C@@H]3NC(=O)[C@@H](Cc4ccccc4)NC(=O)[C@H](CC(=O)O)NC(=O)CNC(=O)[C@H](CCCNC(=N)N)NC3=O)CCN(CP(=O)(O)CCC(=O)NCCOCCOCCOCCOCCC(=O)NCCCC[C@@H]3NC(=O)[C@@H](Cc4ccccc4)NC(=O)[C@H](CC(=O)O)NC(=O)CNC(=O)[C@H](CCCNC(=N)N)NC3=O)CC2)NC(=O)[C@@H](Cc2ccccc2)NC(=O)[C@H](CC(=O)O)NC(=O)CNC1=O (single isomer, unassigned) [^68Ga-TRAP-(RGD)3, metal not drawn]	1.0±0.2	5.8±0.9	0.3±0.07	4.4±1.4	0.5±0.1	0.8±0.2	1.5±0.4	4.8±1.2	4.6±1.0	0.9±0.2	0.8±0.2	0.7 ± 0.1	improved tumour targeting	4.4±0.8	38.5±3.8	1.4±0.4	15.3±2.3	1.1±0.1	3.0±0.5	4.8±0.9	Tumour-to-muscle ratio [3]: 20.9±3.6; Tumour-to-pancreas ratio [3]: 17.3±3.7; Tumour-to-spleen ratio [3]: 3.0±0.5; Tumour-to-stomach ratio [3]: 3.0±0.7
C/C1=C/C(=O)N(O)CCC[C@H](NC(=O)CCC(=O)NCCCC[C@@H]2NC(=O)[C@@H](Cc3ccccc3)NC(=O)[C@H](CC(=O)O)NC(=O)CNC(=O)[C@H](CCCNC(=N)N)NC2=O)C(=O)OCC/C(C)=C\C(=O)N(O)CCC[C@H](NC(=O)CCC(=O)NCCCC[C@@H]2NC(=O)[C@@H](Cc3ccccc3)NC(=O)[C@H](CC(=O)O)NC(=O)CNC(=O)[C@H](CCCNC(=N)N)NC2=O)C(=O)OCC/C(C)=C\C(=O)N(O)CCC[C@H](NC(=O)CCC(=O)NCCCC[C@@H]2NC(=O)[C@@H](Cc3ccccc3)NC(=O)[C@H](CC(=O)O)NC(=O)CNC(=O)[C@H](CCCNC(=N)N)NC2=O)C(=O)OCC1 [^68Ga-FSC-(RGD)3, metal not drawn]	1.9±0.3	3.5±0.6	0.4±0.08	2.4±0.4	0.4±0.05	0.8±0.1	0.9±0.1	3.6±0.6	3.0±0.4	0.6±0.06	0.6±0.1	2.2 ± 0.3	improved tumour targeting	12.5±2.5	30.7±8.1	1.5±0.4	12.4±3.2	1.9±0.3	2.5±0.2	4.8±0.9	Tumour-to-muscle ratio [3]: 17.2±3.2; Tumour-to-pancreas ratio [3]: 17.9±3.5; Tumour-to-spleen ratio [3]: 2.6±0.5; Tumour-to-stomach ratio [3]: 2.6±0.3
